This note sets out measurements from ChEMBL document CHEMBL1126583, “Potent quinoxaline-spaced phosphono alpha-amino acids of the AP-6 type as competitive NMDA antagonists: synthesis and biological evaluation” (J Med Chem, 1993).

Where only a bound is given, the exact number is not on record here.

Experiment [1] addresses Glutamate NMDA receptor. In words: Tested for binding affinity against NMDA receptor, from rat synaptic membrane, using [3H]-CPP as the radioligand. The procedure, abridged: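 Rat whole-brain crude synaptic membranes, Triton X-100 treated and frozen at -70 °C; 0.2–0.5 mg protein incubated 15 min at 23 °C with 8 nM [3H]CPP in 50 mM Tris HCl pH 7.6. Nonspecific binding defined with 1.0 mM NMDA. Bound ligand separated by centrifugation and counted by scintillation. Triplicates, 5–10 concentrations; IC50 with 95% confidence limits.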

For experiment [2], the target named is Glutamate NMDA receptor. In words: Tested for binding affinity against NMDA receptor, from rat synaptic membrane, using [3H]glycine as the radioligand. The procedure, abridged: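 Rat whole-brain synaptic membranes washed and resuspended in 50 mM Tris citrate. Separation by centrifugation, then scintillation counting.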
Experiment [3] deals with Glutamate NMDA receptor. In words: Tested for binding affinity against NMDA receptor, from rat synaptic membrane, using [3H]TCP as the radioligand. The gist of the method:
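Stimulated binding assay on rat whole-brain synaptic membranes in 5.0 mM Tris HCl pH 7.4. […] 100 μM MK-801 defines nonspecific binding. Filtration through PEI-soaked glass-fiber filters, then scintillation counting. Triplicates, 5–10 concentrations; IC50 with 95% confidence limits.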

A word on the IC50: it is the concentration at which inhibition is half-maximal. Lower therefore signals greater potency in that assay. Take `NC(Cc1nc2cc(Cl)c(Cl)cc2nc1CP(=O)(O)O)C(=O)O` (configuration not stated): the figures for the IC50 on Glutamate NMDA receptor [1], on Glutamate NMDA receptor [2] and on Glutamate NMDA receptor [3] were 3.4 nM, 610 nM and 11700 nM, respectively.

Regarding `O=C(O)[C@@H]1C[C@H](CP(=O)(O)O)CCN1` [SELFOTEL], the results for the IC50 at Glutamate NMDA receptor [1], at Glutamate NMDA receptor [2] and on Glutamate NMDA receptor [3] were 28 nM, more than 100000 nM and 22400 nM, respectively.

Consider `O=C(O)C1CN(CCCP(=O)(O)O)CCN1` (configuration not stated), for which the figures for the IC50 at Glutamate NMDA receptor [1] and at Glutamate NMDA receptor [2] were 113 nM and more than 100000 nM, respectively.

Turning to `NC(Cc1cc2nccnc2cc1CP(=O)(O)O)C(=O)O` (configuration not stated), at Glutamate NMDA receptor [1], the IC50 is more than 1000 nM.

For `NC(Cc1nc2cc(F)c(F)cc2nc1CP(=O)(O)O)C(=O)O` (configuration not stated), at Glutamate NMDA receptor [1], the IC50 was determined as 166 nM.

As for `NC(Cc1nc2ccccc2nc1CP(=O)(O)O)C(=O)O` (single isomer, unassigned; (+)), the IC50 on Glutamate NMDA receptor [1] was more than 1000 nM.

`NC(Cc1nc2cc(Cl)ccc2nc1CP(=O)(O)O)C(=O)O` (configuration not stated): the IC50 was 24 nM at Glutamate NMDA receptor [1], more than 100000 nM on Glutamate NMDA receptor [2] and 8600 nM at Glutamate NMDA receptor [3].

As to `NC(CCCCCP(=O)(O)O)C(=O)O` (configuration not stated) [AP-7], the IC50 at Glutamate NMDA receptor [3] was determined as 302000 nM.

For `Cc1cc2nc(CC(N)C(=O)O)c(CP(=O)(O)O)nc2cc1C` (configuration not stated), the IC50 worked out at 22.3 nM on Glutamate NMDA receptor [1] and 16400 nM on Glutamate NMDA receptor [3].

In the case of `COc1cc2nc(CC(N)C(=O)O)c(CP(=O)(O)O)nc2cc1OC` (configuration not stated), the IC50 on Glutamate NMDA receptor [1] amounted to 832 nM.

On to `NC(Cc1nc2ccccc2nc1CCP(=O)(O)O)C(=O)O` (configuration not stated), for which the IC50 on Glutamate NMDA receptor [1] is more than 1000 nM.

With `NC(Cc1nc2cc3ccccc3cc2nc1CP(=O)(O)O)C(=O)O` (configuration not stated), the IC50 on Glutamate NMDA receptor [1] was found to be 6.5 nM; at Glutamate NMDA receptor [3] it was 5600 nM.

Molecule `NC(Cc1nc2c(Cl)ccc(Cl)c2nc1CP(=O)(O)O)C(=O)O` (configuration not stated) yielded an IC50 on Glutamate NMDA receptor [1] of 245 nM.

With `NC(Cc1nc2ccccc2nc1CP(=O)(O)O)C(=O)O` (stereo in doubt; 7), the IC50 on Glutamate NMDA receptor [1] turned out to be 119 nM; on Glutamate NMDA receptor [2], 4700 nM; on Glutamate NMDA receptor [3], 28000 nM.

For `NC(Cc1nc2ccc(Cl)cc2nc1CP(=O)(O)O)C(=O)O` (configuration not stated), the IC50 on Glutamate NMDA receptor [1] turned out to be 38 nM; at Glutamate NMDA receptor [2], 1800 nM; at Glutamate NMDA receptor [3], 13900 nM.

Regarding `CCOC(=O)C(N)Cc1nc2ccccc2nc1CP(=O)(O)O` (configuration not stated), the IC50 on Glutamate NMDA receptor [1] is more than 1000 nM.

Regarding `NC(Cc1nc2ccccc2nc1CP(=O)(O)O)C(=O)O` (stereo in doubt; 9), the half-maximal inhibitory concentration (IC50) at Glutamate NMDA receptor [1] was 29.3 nM; on Glutamate NMDA receptor [3], 21000 nM.

`NC(Cc1nc2ccccc2nc1/C=C/P(=O)(O)O)C(=O)O` (configuration not stated) had an IC50 on Glutamate NMDA receptor [1] of more than 1000 nM.
